The array DNA melting data of Ke et al. (doi:10.1101/2024.01.08.574731)

Legend:
[1] = folding enthalpy; higher = less favourable; fluorescence melt of hairpins on a sequencing array, two-state fit; details: sodium 0.088 M
How it was run: (§1)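 To match UV melts, fitted temperatures were raised by 9.35 °C. These fits were bootstrapped two-state models that gave melting temperature and folding enthalpy, combined by inverse variance over four replicates. The input was normalised Cy3 fluorescence of library hairpins with annealed Cy3 and quencher oligos on a sequenced MiSeq flow cell, imaged in 50 mM Na-HEPES pH 8.0, 25 mM NaCl in 2.5 °C steps up to 60 °C.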

[2] = melting temperature; fluorescence melt of hairpins on a sequencing array, two-state fit, raised by 9.35 °C to match UV melts; details: sodium 0.088 M
How it was run: as §1

Sequence | folding enthalpy [1] [kcal/mol] | Tm [2] [°C]
GTGCTCGAAAGAGACCAC ((((((....)))..))) | -14.6 | 34.4
GTGCTCGAAAGAGATCAC ((((((....)))..))) | -13.6 | 30.9
GTGCTCGAAAGAGCCAC ((((((....))).))) | -11.2 | 49
GTGCTCGAAAGAGCTCAC ((((((....)))..))) | -10.8 | 42.8
GTGCTCGAAAGAGGCAC ((((((....))).))) | -24.7 | 55.2
GTGCTCGAAAGAGTCCAC ((((((....)))..))) | -13.1 | 31.8
GTGCTCGAAAGAGTTCAC ((((((....)))..))) | -13.6 | 34.6
GTGCTCGGAAACAAGCAC (((((.(....).))))) | -31.9 | 46.2
GTGCTCGGAAACGAGTGC (..((((....))))..) | -24.2 | 50.4
GTGCTGACGAAAGTCCAC (((..(((....)))))) | -11.9 | 40.8
GTGCTGCGAAAGCAACAC (((.(((....))).))) | -33.8 | 56.5
GTGCTGGGAAACTAGCAC (((((.(....).))))) | -41.3 | 54.3
GTGCTTCCGAAAGGACAC (((..(((....)))))) | -22.1 | 39.7
GTGCTTGAAAAAGCAC ((((((....)))))) | -27.9 | 63.3
GTGCTTGCGAAAGCACAC (((..(((....)))))) | -13.1 | 61.4
GTGGAACCGAAAGGTCAC (((..(((....)))))) | -21.9 | 42.3
GTGGAAGGAAACCTCCAC (((((.(....).))))) | -34 | 44.1
GTGGAAGGAAACTTTCAC (((.(((....))).))) | -33 | 43.2
GTGGACACGAAAGTGCAC (((..(((....)))))) | -18.1 | 45
GTGGACGGAAACGCCCAC ((((.((....)).)))) | -56.1 | 53.2
GTGGAGGCGAAAGCCCAC (((..(((....)))))) | -17.1 | 52.9
GTGGAGGGAAACCTTCGC (.(.(((....))).).) | -26.7 | 34.1
GTGGAGGGAAACTTCCGC (.(((.(....).))).) | -26.7 | 35.1

Sequence | folding enthalpy [1] [kcal/mol] | Tm [2] [°C]
GTGGATGGAAACACCCAC ((((.((....)).)))) | -32.6 | 44.2
GTGGCAACGAAAGTTCAC (((..(((....)))))) | -7.15 | 27.8
GTGGCCGAAAGGCATCAC ((((((....)))..))) | -11.8 | 39.5
GTGGCCGAAAGGCCTCAC ((((((....)))..))) | -7.49 | 40.4
GTGGCCGAAAGGCGACAC ((((((....)))..))) | -14 | 57.4
GTGGCCGAAAGGCTACAC ((((((....)))..))) | -13.5 | 58.2
GTGGCTGGAAACAGCTAC ((.((((....)))).)) | -29.3 | 53.9
GTGGCTGGAAACAGTCAC (((.(((....))).))) | -36.9 | 55.1
GTGGCTGGAAACAGTCGC (.(.(((....))).).) | -24.6 | 47
GTGGCTGGAAACGGCCAC (((((.(....).))))) | -47.5 | 64
GTGGCTGGAAACGGCTAC ((.((.(....).)).)) | -24.2 | 44
GTGGCTGGAAACGGTCAC (((.(.(....).).))) | -30.7 | 44.5
GTGGCTTCGAAAGAACAC (((..(((....)))))) | -8.99 | 29.7
GTGGGAGGAAACTCTCAC (((.(((....))).))) | -39.1 | 48.7
GTGGGCGCGAAAGCGCAC (((..(((....)))))) | -16.4 | 67.9
GTGGGCGGAAACGCCTGC (..((((....))))..) | -13.2 | 47
GTGGGGGGAAACCCCTGC (..((((....))))..) | -11.5 | 42.3
GTGGGGGGAAACCTCCGC (.((.((....)).)).) | -25.4 | 45.4
GTGGGGGGAAACTCCCGC (.(((.(....).))).) | -21.4 | 48.8
GTGGGTGGAAACACTCGC (.(.(((....))).).) | -24.7 | 42
GTGGGTGGAAACATCCAC ((((.((....)).)))) | -32.4 | 53.5
GTGGGTGGAAACGCCCAC (((((.(....).))))) | -40.3 | 61.8
GTGGGTGGAAACGCTCAC (((.(.(....).).))) | -33 | 40.6

Sequence | folding enthalpy [1] [kcal/mol] | Tm [2] [°C]
GTGGGTTCGAAAGAACAC (((..(((....)))))) | -27 | 57.4
GTGGTACGAAAGTAGCAC (((.(((....))).))) | -42 | 63.2
GTGGTAGGAAACTGTCAC (((..((....))..))) | -17.3 | 32.9
GTGGTCCGAAAGGATCAC (((.(((....))).))) | -41.1 | 60.4
GTGGTCGAAAGACAGCAC ((((((....)))..))) | -16.9 | 40.6
GTGGTCGGAAACGGTCAC (((..((....))..))) | -23 | 44.2
GTGGTGAAAACCAC (((((....))))) | -27.3 | 58
GTGGTGGGAAACTGCCAC ((((..(....)..)))) | -29.2 | 49.1
GTGGTTCCGAAAGGACAC (((..(((....)))))) | -17.3 | 40
GTGGTTCGAAAGAACAC (((.(((....)))))) | -16.8 | 47.8
GTGGTTGGAAACAACCAC (((((((....))))))) | -44.5 | 65.7
GTGGTTGGAAACAATCGC (.(.(((....))).).) | -23.3 | 35
GTGGTTGGAAACAGCTAC ((.(.((....)).).)) | -23.3 | 33.1
GTGTAACGAAAGTTGCAC (((.(((....))).))) | -33 | 53.6
GTGTAAGCGAAAGCTCAC (((..(((....)))))) | -19.3 | 44.9
GTGTAAGGAAACTTACAC (((((((....))))))) | -42.2 | 54.2
GTGTAATCGAAAGATCAC (((..(((....)))))) | -23.9 | 33.8
GTGTACCGAAAGGTCAC (((.(((....)))))) | -30.5 | 53
GTGTACCGAAAGGTGCAC (((.(((....))).))) | -34.1 | 65.2
GTGTACGAAAGTACGCAC ((((((....)))..))) | -14.5 | 49.9
GTGTACGAAAGTAGACAC ((((((....)))..))) | -22.7 | 40.8
GTGTACGAAAGTAGCCAC ((((((....)))..))) | -14.2 | 31.9
GTGTACGAAAGTATGCAC ((((((....)))..))) | -17.7 | 35.6

Sequence | folding enthalpy [1] [kcal/mol] | Tm [2] [°C]
GTGTACGGAAACGCACAC ((((.((....)).)))) | -38.1 | 49.1
GTGTACGGAAACGTACAC (((((((....))))))) | -33.6 | 67.2
GTGTACGGAAACGTACGC (.(((((....))))).) | -20.6 | 55.1
GTGTAGACGAAAGTCCAC (((..(((....)))))) | -20.6 | 42.8
GTGTAGGGAAACCTACAC (((((((....))))))) | -41.1 | 61.5
GTGTAGGGAAACTTACAC (((((.(....).))))) | -21.3 | 42
GTGTATACGAAAGTACAC (((..(((....)))))) | -23.2 | 41.1
GTGTATCCGAAAGGACAC (((..(((....)))))) | -21.6 | 42.2
GTGTATCGAAAGATGCAC (((.(((....))).))) | -41.9 | 53.6
GTGTCAGGAAACCAACAC ((((..(....)..)))) | -13.5 | 28
GTGTCCGAAAGGAGACAC ((((((....)))..))) | -21.7 | 50.7
GTGTCCGAAAGGATCCAC ((((((....)))..))) | -10.4 | 32.7
GTGTCCGGAAACGGGTAC ((..(((....)))..)) | -20 | 42.4
GTGTCGAAAGACAC (((((....))))) | -25.7 | 68
GTGTCGCGAAAGCGCCAC (((.(((....))).))) | -25.7 | 57.7
GTGTCGGGAAACTGACGC (.(((.(....).))).) | -24.5 | 45.5
GTGTCTACGAAAGTACAC (((..(((....)))))) | -13.2 | 38.5
GTGTCTGGAAACAGACGC (.(((((....))))).) | -33.4 | 54.7
GTGTCTGGAAACAGGCAC (((.(((....))).))) | -33.4 | 54.5
GTGTGACGAAAGTCTCAC (((.(((....))).))) | -31.9 | 55.9
GTGTGAGGAAACTTACAC ((((.((....)).)))) | -37.6 | 43.9
GTGTGCCGAAAGGCCCAC (((.(((....))).))) | -25.3 | 53.1
